Data taken from ChEMBL document CHEMBL4004831, “Naphthalene diimide-polyamine hybrids as antiproliferative agents: Focus on the architecture of the polyamine chains” (Eur J Med Chem, 2017).
Values belong to the compound of their own block, whether it stands above or below them.

Key:
MDA-MB-468 = assay: Growth inhibition of human MDA-MB-468 cells incubated for 48 hrs by sulforhodamine B assay; assay type: functional; details: MDA-MB-468, 48 h
NCI-H522 = assay: Growth inhibition of human NCI-H522 cells incubated for 48 hrs by sulforhodamine B assay; assay type: functional; details: NCI-H522, 48 h
NCI-H460 = assay: Growth inhibition of human NCI-H460 cells incubated for 48 hrs by sulforhodamine B assay; assay type: functional; details: NCI-H460, 48 h
LOX IMVI = assay: Growth inhibition of human LOXIMVI cells incubated for 48 hrs by sulforhodamine B assay; assay type: functional
SR = assay: Growth inhibition of human SR cells incubated for 48 hrs by sulforhodamine B assay; assay type: functional
MDA-MB-435 = assay: Growth inhibition of human MDA-MB-435 cells incubated for 48 hrs by sulforhodamine B assay; assay type: functional; details: MDA-MB-435, 48 h
A498 = assay: Growth inhibition of human A498 cells incubated for 48 hrs by sulforhodamine B assay; assay type: functional; details: A498, 48 h
NCI-H226 = assay: Growth inhibition of human NCI-H226 cells incubated for 48 hrs by sulforhodamine B assay; assay type: functional; details: NCI-H226, 48 h
NCI-H23 = assay: Growth inhibition of human NCI-H23 cells incubated for 48 hrs by sulforhodamine B assay; assay type: functional; details: NCI-H23, 48 h
SNB-75 = assay: Growth inhibition of human SNB75 cells incubated for 48 hrs by sulforhodamine B assay; assay type: functional; details: SNB-75, 48 h
UACC-257 = assay: Growth inhibition of human UACC257 cells incubated for 48 hrs by sulforhodamine B assay; assay type: functional; details: UACC-257, 48 h
OVCAR-4 = assay: Growth inhibition of human OVCAR4 cells incubated for 48 hrs by sulforhodamine B assay; assay type: functional; details: OVCAR-4, 48 h
SF-268 = assay: Growth inhibition of human SF268 cells incubated for 48 hrs by sulforhodamine B assay; assay type: functional; details: SF-268, 48 h
SF-295 = assay: Growth inhibition of human SF295 cells incubated for 48 hrs by sulforhodamine B assay; assay type: functional; details: SF-295, 48 h
SW-620 = assay: Growth inhibition of human SW620 cells incubated for 48 hrs by sulforhodamine B assay; assay type: functional; details: SW-620, 48 h
K562 = assay: Growth inhibition of human K562 cells incubated for 48 hrs by sulforhodamine B assay; assay type: functional; details: K562, 48 h
U-251 = assay: Growth inhibition of human U251 cells incubated for 48 hrs by sulforhodamine B assay; assay type: functional; details: U-251, 48 h
SK-OV-3 = assay: Growth inhibition of human SKOV3 cells incubated for 48 hrs by sulforhodamine B assay; assay type: functional; details: SK-OV-3, 48 h
UO-31 = assay: Growth inhibition of human UO31 cells incubated for 48 hrs by sulforhodamine B assay; assay type: functional; details: UO-31, 48 h
TK-10 = assay: Growth inhibition of human TK10 cells incubated for 48 hrs by sulforhodamine B assay; assay type: functional; details: TK-10, 48 h
OVCAR-8 = assay: Growth inhibition of human OVCAR8 cells incubated for 48 hrs by sulforhodamine B assay; assay type: functional; details: OVCAR-8, 48 h
NCI/ADR-RES = assay: Growth inhibition of human NCI-ADR-RES cells incubated for 48 hrs by sulforhodamine B assay; assay type: functional
M14 = assay: Growth inhibition of human M14 cells incubated for 48 hrs by sulforhodamine B assay; assay type: functional; details: M14, 48 h
SN12C = assay: Growth inhibition of human SN12C cells incubated for 48 hrs by sulforhodamine B assay; assay type: functional
OVCAR-5 = assay: Growth inhibition of human OVCAR5 cells incubated for 48 hrs by sulforhodamine B assay; assay type: functional; details: OVCAR-5, 48 h
SK-MEL-5 = assay: Growth inhibition of human SK-MEL-5 cells incubated for 48 hrs by sulforhodamine B assay; assay type: functional; details: SK-MEL-5, 48 h
KM12 = assay: Growth inhibition of human KM12 cells incubated for 48 hrs by sulforhodamine B assay; assay type: functional; details: KM12, 48 h
HCT-116 = assay: Growth inhibition of human HCT116 cells incubated for 48 hrs by sulforhodamine B assay; assay type: functional; details: HCT-116, 48 h
DU-145 = assay: Growth inhibition of human DU145 cells incubated for 48 hrs by sulforhodamine B assay; assay type: functional; details: DU-145, 48 h
SNB-19 = assay: Growth inhibition of human SNB19 cells incubated for 48 hrs by sulforhodamine B assay; assay type: functional; details: SNB-19, 48 h
HOP-62 = assay: Growth inhibition of human HOP62 cells incubated for 48 hrs by sulforhodamine B assay; assay type: functional; details: HOP-62, 48 h
[1] = Stabilization of 5'Dabcyl/3'FAM labeled duplex DNA (unknown origin) assessed as increase in melting temperature at 2.5 uM pretreated for 5 mins at 30 degreeC followed by 5 mins incubation at 95 degreeC by fluorescence assay
Outline: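 FRET melting in LiP buffer (10 mM LiOH, 50 mM KCl, pH 7.0 with H3PO4), ex 488 nm, em 520 nm. Samples were held 5 min at 30 °C, heated at 1 °C/min to 95 °C, held 5 min, then re-annealed. Tm came from first derivatives; ΔTm = shift with ligand at 2.5; at least three runs.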

MCF7 = assay: Growth inhibition of human MCF7 cells incubated for 48 hrs by sulforhodamine B assay; assay type: functional; details: MCF7, 48 h
HCC 2998 = assay: Growth inhibition of human HCC2998 cells incubated for 48 hrs by sulforhodamine B assay; assay type: functional; details: HCC 2998, 48 h
A549 = assay: Growth inhibition of human A549/ATCC cells incubated for 48 hrs by sulforhodamine B assay; assay type: functional; details: A549, 48 h
BT-549 = assay: Growth inhibition of human BT549 cells incubated for 48 hrs by sulforhodamine B assay; assay type: functional; details: BT-549, 48 h
Malme-3M = assay: Growth inhibition of human MALME-3M cells incubated for 48 hrs by sulforhodamine B assay; assay type: functional
IGROV-1 = assay: Growth inhibition of human IGROV1 cells incubated for 48 hrs by sulforhodamine B assay; assay type: functional; details: IGROV-1, 48 h
MDA-MB-231 = assay: Growth inhibition of human MDA-MB-231 cells incubated for 48 hrs by sulforhodamine B assay; assay type: functional; details: MDA-MB-231, 48 h
ACHN = assay: Growth inhibition of human ACHN cells incubated for 48 hrs by sulforhodamine B assay; assay type: functional
UACC-62 = assay: Growth inhibition of human UACC62 cells incubated for 48 hrs by sulforhodamine B assay; assay type: functional; details: UACC-62, 48 h
HT-29 = assay: Growth inhibition of human HT-29 cells incubated for 48 hrs by sulforhodamine B assay; assay type: functional; details: HT-29, 48 h
PC-3 = assay: Growth inhibition of human PC3 cells incubated for 48 hrs by sulforhodamine B assay; assay type: functional; details: PC-3, 48 h
HOP-92 = assay: Growth inhibition of human HOP92 cells incubated for 48 hrs by sulforhodamine B assay; assay type: functional; details: HOP-92, 48 h
OVCAR-3 = assay: Growth inhibition of human OVCAR3 cells incubated for 48 hrs by sulforhodamine B assay; assay type: functional; details: OVCAR-3, 48 h

GI50 (MDA-MB-468): 289 nM | GI50 (NCI-H522): 919 nM | GI50 (NCI-H460): 657 nM | GI50 (MDA-MB-435): 200 nM | GI50 (NCI-H226): 1560 nM | GI50 (NCI-H23): 605 nM | GI50 (OVCAR-4): 197 nM | GI50 (SW-620): 357 nM | GI50 (K562): 494 nM | GI50 (U-251): 1240 nM | GI50 (SK-OV-3): 2360 nM | GI50 (OVCAR-8): 491 nM | GI50 (OVCAR-5): 1890 nM | GI50 (SK-MEL-5): 288 nM | GI50 (HCT-116): 344 nM | GI50 (DU-145): 1780 nM | ΔTm [1]: 1.5 °C | GI50 (MCF7): 333 nM | GI50 (HCC 2998): 635 nM | GI50 (A549): 1220 nM | GI50 (BT-549): 1950 nM | GI50 (MDA-MB-231): 1220 nM | GI50 (ACHN): 1110 nM | GI50 (HT-29): 402 nM | GI50 (PC-3): 1440 nM | GI50 (OVCAR-3): 593 nM
SMILES: COc1ccccc1CNCCCN1C(=O)c2ccc3c4c(ccc(c24)C1=O)C(=O)N(CCCOCCCCOCCCN)C3=O
GI50 (LOX IMVI): 760 nM | GI50 (SR): 346 nM | GI50 (A498): 1320 nM | GI50 (SNB-75): 1790 nM | GI50 (UACC-257): 283 nM | GI50 (SF-268): 1430 nM | GI50 (SF-295): 1420 nM | GI50 (UO-31): 1550 nM | GI50 (TK-10): 1970 nM | GI50 (NCI/ADR-RES): 1470 nM | GI50 (M14): 1090 nM | GI50 (SN12C): 918 nM | GI50 (KM12): 1270 nM | GI50 (SNB-19): 1530 nM | GI50 (HOP-62): 2660 nM | GI50 (Malme-3M): 248 nM | GI50 (IGROV-1): 1260 nM | GI50 (UACC-62): 742 nM | GI50 (HOP-92): 2080 nM

GI50 (MDA-MB-468): 85 nM | GI50 (NCI-H522): 172 nM | GI50 (NCI-H460): 313 nM | GI50 (MDA-MB-435): 184 nM | GI50 (NCI-H226): 808 nM | GI50 (NCI-H23): 193 nM | GI50 (OVCAR-4): 155 nM | GI50 (SW-620): 155 nM | GI50 (K562): 281 nM | GI50 (U-251): 173 nM | GI50 (SK-OV-3): 290 nM | GI50 (OVCAR-8): 231 nM | GI50 (OVCAR-5): 944 nM | GI50 (SK-MEL-5): 153 nM | GI50 (HCT-116): 185 nM | GI50 (DU-145): 853 nM | ΔTm [1]: 12.2 °C | GI50 (MCF7): 185 nM | GI50 (HCC 2998): 149 nM | GI50 (A549): 258 nM | GI50 (BT-549): 1180 nM | GI50 (MDA-MB-231): 204 nM | GI50 (ACHN): 535 nM | GI50 (HT-29): 188 nM | GI50 (PC-3): 230 nM | GI50 (OVCAR-3): 293 nM
SMILES: COc1ccccc1CNCCCN1C(=O)c2ccc3c4c(ccc(c24)C1=O)C(=O)N(CCCNCCCCN)C3=O
GI50 (LOX IMVI): 188 nM | GI50 (SR): 76 nM | GI50 (A498): 619 nM | GI50 (SNB-75): 304 nM | GI50 (UACC-257): 163 nM | GI50 (SF-268): 268 nM | GI50 (SF-295): 448 nM | GI50 (UO-31): 1860 nM | GI50 (NCI/ADR-RES): 366 nM | GI50 (M14): 343 nM | GI50 (SN12C): 280 nM | GI50 (KM12): 324 nM | GI50 (SNB-19): 292 nM | GI50 (HOP-62): 290 nM | GI50 (Malme-3M): 174 nM | GI50 (IGROV-1): 179 nM | GI50 (UACC-62): 175 nM | GI50 (HOP-92): 273 nM

GI50 (MDA-MB-468): 1890 nM | GI50 (NCI-H522): 5620 nM | GI50 (NCI-H460): 2530 nM | GI50 (MDA-MB-435): 795 nM | GI50 (NCI-H226): 2170 nM | GI50 (NCI-H23): 2990 nM | GI50 (OVCAR-4): 1700 nM | GI50 (SW-620): 2160 nM | GI50 (K562): 2780 nM | GI50 (U-251): 3240 nM | GI50 (SK-OV-3): 6190 nM | GI50 (OVCAR-8): 2890 nM | GI50 (OVCAR-5): 5350 nM | GI50 (SK-MEL-5): 813 nM | GI50 (HCT-116): 2040 nM | GI50 (DU-145): 5090 nM | ΔTm [1]: 17.1 °C | GI50 (MCF7): 2770 nM | GI50 (HCC 2998): 3120 nM | GI50 (A549): 3450 nM | GI50 (BT-549): 3400 nM | GI50 (MDA-MB-231): 4630 nM | GI50 (ACHN): 2860 nM | GI50 (HT-29): 3360 nM | GI50 (PC-3): 7450 nM | GI50 (OVCAR-3): 2930 nM
SMILES: CNCCCNCCCCNCCCN1C(=O)c2ccc3c4c(ccc(c24)C1=O)C(=O)N(CCCNCc1ccccc1OC)C3=O
GI50 (LOX IMVI): 3030 nM | GI50 (SR): 4420 nM | GI50 (A498): 1780 nM | GI50 (SNB-75): 1050 nM | GI50 (UACC-257): 1250 nM | GI50 (SF-268): 3510 nM | GI50 (SF-295): 1330 nM | GI50 (UO-31): 4310 nM | GI50 (TK-10): 4080 nM | GI50 (NCI/ADR-RES): 7090 nM | GI50 (M14): 2630 nM | GI50 (SN12C): 2950 nM | GI50 (KM12): 2750 nM | GI50 (SNB-19): 3790 nM | GI50 (HOP-62): 2330 nM | GI50 (Malme-3M): 939 nM | GI50 (IGROV-1): 3020 nM | GI50 (UACC-62): 711 nM | GI50 (HOP-92): 2210 nM
